Measured values: ChEMBL document CHEMBL2331160, “Trimeric hemibastadin congener from the marine sponge Ianthella basta” (J Nat Prod, 2013)

Key:
L5178Y = assay: Cytotoxicity against mouse L5178Y cells assessed as inhibition of cell proliferation by MTT assay; assay type: functional, cell-based
Focal adhesion kinase 1 = Focal adhesion kinase 1 (Homo sapiens, UniProt Q05397); assay: Inhibition of FAK (unknown origin)
Procedure, shortened: (§1)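 Biochemical (cell-free) assay within a panel of 24 protein kinases. Results reported as IC50 values. Procedure as described in earlier work.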

[1] = target: Serine/threonine-protein kinase B-raf (Homo sapiens, UniProt P15056, V600E); assay: Inhibition of B-RAF V600E mutant (unknown origin); procedure, shortened: as §1
[2] = target: Vascular endothelial growth factor receptor 2 (Homo sapiens, UniProt P35968); assay: Inhibition of VEGFR2 (unknown origin); procedure, shortened: as §1
[3] = target: Proto-oncogene tyrosine-protein kinase Src (Homo sapiens, UniProt P12931); assay: Inhibition of SRC (unknown origin); procedure, shortened: as §1
Ephrin type-B receptor 4 = Ephrin type-B receptor 4 (Homo sapiens, UniProt P54760); assay: Inhibition of EPHB4 (unknown origin); procedure, shortened: as §1
Ephrin type-B receptor 4, sequence (P54760 whole entry): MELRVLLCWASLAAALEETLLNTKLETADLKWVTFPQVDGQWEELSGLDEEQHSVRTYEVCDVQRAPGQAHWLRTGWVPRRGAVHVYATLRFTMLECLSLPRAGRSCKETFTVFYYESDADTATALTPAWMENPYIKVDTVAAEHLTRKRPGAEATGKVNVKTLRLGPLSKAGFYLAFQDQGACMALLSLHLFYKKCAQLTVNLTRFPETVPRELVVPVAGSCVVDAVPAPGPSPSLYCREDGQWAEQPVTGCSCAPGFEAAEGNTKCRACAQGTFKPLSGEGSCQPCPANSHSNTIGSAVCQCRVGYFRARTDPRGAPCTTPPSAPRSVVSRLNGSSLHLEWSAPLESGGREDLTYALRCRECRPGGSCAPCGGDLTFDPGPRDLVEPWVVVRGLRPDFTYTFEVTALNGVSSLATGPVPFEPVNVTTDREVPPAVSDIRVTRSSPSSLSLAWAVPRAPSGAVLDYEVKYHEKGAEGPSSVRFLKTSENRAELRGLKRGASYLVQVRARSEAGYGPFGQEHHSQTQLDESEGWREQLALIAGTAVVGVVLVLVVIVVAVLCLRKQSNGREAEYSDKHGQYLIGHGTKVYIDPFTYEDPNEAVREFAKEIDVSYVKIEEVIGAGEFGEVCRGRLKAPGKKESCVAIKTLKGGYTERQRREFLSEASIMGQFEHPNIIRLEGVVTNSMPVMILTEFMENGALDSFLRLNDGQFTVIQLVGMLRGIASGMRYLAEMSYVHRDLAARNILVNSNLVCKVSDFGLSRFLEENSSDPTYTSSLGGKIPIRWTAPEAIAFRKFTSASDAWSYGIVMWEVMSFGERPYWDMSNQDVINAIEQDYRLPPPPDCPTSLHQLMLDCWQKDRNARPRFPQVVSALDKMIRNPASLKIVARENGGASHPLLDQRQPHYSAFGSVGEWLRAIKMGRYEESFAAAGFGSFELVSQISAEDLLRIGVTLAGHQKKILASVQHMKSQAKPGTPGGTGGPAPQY

Aurora kinase B = Aurora kinase B (Homo sapiens, UniProt Q96GD4); assay: Inhibition of aurora-B (unknown origin); procedure, shortened: as §1
Aurora kinase B, sequence (Q96GD4 whole entry): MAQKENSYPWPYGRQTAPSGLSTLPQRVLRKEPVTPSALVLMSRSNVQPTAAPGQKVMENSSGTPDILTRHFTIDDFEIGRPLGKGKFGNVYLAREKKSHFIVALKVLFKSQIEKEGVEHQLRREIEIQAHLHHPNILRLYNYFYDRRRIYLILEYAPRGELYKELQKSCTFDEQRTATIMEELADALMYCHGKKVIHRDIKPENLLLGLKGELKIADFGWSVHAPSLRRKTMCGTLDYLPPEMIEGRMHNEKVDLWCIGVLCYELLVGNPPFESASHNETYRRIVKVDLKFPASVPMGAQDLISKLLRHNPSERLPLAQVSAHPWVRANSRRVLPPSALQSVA

[4] = target: Epidermal growth factor receptor (Homo sapiens, UniProt P00533); assay: Inhibition of EGFR (unknown origin); procedure, shortened: as §1
Epidermal growth factor receptor, sequence (P00533 whole entry): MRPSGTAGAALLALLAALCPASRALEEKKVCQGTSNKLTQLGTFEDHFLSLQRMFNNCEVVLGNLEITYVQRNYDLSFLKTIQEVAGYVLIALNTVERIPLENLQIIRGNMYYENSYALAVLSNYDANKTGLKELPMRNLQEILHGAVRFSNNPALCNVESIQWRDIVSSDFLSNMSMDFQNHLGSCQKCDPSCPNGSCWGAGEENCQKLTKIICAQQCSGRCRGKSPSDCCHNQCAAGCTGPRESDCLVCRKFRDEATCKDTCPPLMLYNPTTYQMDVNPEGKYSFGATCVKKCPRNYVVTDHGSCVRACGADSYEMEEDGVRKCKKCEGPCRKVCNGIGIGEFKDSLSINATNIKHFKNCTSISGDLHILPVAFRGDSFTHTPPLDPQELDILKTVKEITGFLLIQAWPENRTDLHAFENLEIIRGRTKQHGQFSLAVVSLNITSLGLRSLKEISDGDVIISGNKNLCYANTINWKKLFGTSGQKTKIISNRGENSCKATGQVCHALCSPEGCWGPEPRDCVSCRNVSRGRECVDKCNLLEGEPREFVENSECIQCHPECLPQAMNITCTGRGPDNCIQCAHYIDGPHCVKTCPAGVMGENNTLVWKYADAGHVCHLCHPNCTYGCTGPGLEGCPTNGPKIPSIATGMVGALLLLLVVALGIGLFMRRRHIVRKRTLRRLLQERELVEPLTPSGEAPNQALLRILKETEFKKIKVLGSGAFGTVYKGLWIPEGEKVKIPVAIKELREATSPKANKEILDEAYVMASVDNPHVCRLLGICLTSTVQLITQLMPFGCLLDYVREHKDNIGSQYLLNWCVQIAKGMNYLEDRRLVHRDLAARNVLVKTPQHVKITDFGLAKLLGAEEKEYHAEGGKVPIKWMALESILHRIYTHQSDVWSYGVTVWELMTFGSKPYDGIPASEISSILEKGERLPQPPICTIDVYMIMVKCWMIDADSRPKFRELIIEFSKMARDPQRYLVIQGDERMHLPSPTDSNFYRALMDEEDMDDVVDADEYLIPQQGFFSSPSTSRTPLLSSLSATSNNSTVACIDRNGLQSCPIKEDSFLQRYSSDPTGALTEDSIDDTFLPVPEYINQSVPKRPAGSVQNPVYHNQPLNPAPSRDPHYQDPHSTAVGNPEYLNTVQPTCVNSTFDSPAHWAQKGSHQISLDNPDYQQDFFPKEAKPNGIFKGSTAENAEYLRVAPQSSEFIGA

Aurora kinase A = target: T1, Aurora kinase A (Homo sapiens, UniProt O14965); assay: Inhibition of aurora-A (unknown origin); procedure, shortened: as §1
T1 sequence (O14965 whole entry): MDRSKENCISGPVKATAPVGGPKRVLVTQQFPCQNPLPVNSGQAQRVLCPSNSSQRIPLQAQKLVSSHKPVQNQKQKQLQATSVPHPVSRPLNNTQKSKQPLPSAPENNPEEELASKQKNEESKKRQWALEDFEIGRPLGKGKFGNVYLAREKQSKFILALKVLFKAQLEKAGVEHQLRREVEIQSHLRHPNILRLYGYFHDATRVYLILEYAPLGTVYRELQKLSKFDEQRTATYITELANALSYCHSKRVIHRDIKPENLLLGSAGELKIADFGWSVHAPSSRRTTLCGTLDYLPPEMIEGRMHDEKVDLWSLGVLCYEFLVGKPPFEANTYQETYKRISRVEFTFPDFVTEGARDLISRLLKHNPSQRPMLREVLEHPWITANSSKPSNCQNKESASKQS

[5] = target: Receptor tyrosine-protein kinase erbB-2 (Homo sapiens, UniProt P04626); assay: Inhibition of ERBB2 (unknown origin); procedure, shortened: as §1
Receptor tyrosine-protein kinase erbB-2, sequence (P04626 whole entry): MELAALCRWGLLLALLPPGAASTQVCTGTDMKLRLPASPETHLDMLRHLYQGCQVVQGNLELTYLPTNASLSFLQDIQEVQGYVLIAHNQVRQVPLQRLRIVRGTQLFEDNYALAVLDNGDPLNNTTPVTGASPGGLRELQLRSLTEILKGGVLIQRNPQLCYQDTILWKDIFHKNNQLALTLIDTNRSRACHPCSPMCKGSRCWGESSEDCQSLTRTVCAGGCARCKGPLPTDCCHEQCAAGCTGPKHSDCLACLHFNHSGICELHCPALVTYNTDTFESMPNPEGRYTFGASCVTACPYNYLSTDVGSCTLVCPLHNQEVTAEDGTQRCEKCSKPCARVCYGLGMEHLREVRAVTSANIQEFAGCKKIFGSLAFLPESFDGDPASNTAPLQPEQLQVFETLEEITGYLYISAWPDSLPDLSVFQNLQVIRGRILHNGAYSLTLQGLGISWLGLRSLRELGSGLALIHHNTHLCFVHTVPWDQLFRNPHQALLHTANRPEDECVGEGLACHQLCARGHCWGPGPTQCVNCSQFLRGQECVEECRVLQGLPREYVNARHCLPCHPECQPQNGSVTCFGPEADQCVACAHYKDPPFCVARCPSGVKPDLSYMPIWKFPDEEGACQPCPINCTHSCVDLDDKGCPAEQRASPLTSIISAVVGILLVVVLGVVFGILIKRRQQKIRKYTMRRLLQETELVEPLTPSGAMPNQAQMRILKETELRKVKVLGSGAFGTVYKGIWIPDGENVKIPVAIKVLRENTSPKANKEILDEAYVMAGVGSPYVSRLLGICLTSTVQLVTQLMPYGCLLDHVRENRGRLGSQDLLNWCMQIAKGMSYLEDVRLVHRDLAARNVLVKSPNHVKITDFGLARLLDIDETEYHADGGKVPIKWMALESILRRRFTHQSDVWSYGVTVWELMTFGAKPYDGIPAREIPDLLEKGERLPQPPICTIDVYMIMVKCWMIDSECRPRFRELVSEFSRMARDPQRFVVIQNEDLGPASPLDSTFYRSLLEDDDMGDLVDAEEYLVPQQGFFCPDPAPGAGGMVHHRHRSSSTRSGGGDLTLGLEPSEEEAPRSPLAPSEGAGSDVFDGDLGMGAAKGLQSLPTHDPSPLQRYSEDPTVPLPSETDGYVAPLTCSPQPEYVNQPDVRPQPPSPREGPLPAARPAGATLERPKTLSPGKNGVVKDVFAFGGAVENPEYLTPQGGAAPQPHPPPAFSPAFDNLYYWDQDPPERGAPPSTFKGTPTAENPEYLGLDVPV

[6] = target: Cyclin-dependent kinase 4/cyclin D1 (Homo sapiens, UniProt P11802); assay: Inhibition of CDK4/cyclin-D1 (unknown origin); assay type: protein-complex assay; procedure, shortened: as §1
Cyclin-dependent kinase 4/cyclin D1, sequence (P11802 whole entry): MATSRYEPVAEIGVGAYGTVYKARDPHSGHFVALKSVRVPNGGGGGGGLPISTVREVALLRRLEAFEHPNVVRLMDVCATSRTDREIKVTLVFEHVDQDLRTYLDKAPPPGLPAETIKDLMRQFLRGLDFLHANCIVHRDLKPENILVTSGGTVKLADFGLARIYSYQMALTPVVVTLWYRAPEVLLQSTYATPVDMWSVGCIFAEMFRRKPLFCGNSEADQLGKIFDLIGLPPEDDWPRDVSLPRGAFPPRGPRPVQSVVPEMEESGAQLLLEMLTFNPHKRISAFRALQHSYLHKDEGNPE
Cyclin-dependent kinase 4/cyclin D1, sequence (P24385 whole entry, further chain): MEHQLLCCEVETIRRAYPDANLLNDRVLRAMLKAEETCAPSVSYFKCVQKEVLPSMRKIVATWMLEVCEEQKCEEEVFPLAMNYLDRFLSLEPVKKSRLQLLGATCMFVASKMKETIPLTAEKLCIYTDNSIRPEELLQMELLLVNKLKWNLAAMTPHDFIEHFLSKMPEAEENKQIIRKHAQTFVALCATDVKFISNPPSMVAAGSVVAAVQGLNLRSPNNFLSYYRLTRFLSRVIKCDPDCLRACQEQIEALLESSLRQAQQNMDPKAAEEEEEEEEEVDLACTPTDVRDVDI

Angiopoietin-1 receptor = Angiopoietin-1 receptor (Homo sapiens, UniProt Q02763); assay: Inhibition of TIE2 (unknown origin); procedure, shortened: as §1
[7] = target: T2, Serine/threonine-protein kinase PLK4 (Homo sapiens, UniProt O00444); assay: Inhibition of SAK (unknown origin); procedure, shortened: as §1
T2 sequence (O00444 whole entry): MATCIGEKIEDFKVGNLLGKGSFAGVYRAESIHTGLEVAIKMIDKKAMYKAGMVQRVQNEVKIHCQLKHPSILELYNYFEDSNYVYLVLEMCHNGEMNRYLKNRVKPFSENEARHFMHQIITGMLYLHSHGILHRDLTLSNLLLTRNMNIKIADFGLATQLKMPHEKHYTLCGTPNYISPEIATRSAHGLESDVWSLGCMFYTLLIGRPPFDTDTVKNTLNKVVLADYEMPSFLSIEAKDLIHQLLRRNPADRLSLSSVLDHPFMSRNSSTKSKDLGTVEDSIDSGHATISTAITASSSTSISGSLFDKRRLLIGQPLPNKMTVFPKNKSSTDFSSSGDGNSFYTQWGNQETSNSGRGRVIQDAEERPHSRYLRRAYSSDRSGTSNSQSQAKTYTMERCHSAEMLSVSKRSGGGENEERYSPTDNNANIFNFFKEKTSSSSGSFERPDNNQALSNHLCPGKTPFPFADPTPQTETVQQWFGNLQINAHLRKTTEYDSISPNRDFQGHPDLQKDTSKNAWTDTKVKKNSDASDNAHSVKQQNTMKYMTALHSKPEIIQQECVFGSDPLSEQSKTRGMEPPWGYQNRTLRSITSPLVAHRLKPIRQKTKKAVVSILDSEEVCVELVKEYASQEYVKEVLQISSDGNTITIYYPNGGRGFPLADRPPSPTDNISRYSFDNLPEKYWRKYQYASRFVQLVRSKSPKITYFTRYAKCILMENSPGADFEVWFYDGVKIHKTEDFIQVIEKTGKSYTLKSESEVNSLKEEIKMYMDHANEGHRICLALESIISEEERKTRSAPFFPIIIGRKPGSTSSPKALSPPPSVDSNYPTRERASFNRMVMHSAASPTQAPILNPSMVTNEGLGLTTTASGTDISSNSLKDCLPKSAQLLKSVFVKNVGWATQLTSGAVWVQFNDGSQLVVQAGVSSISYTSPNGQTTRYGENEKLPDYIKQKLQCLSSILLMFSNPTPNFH

[8] = target: Insulin-like growth factor 1 receptor (Homo sapiens, UniProt P08069); assay: Inhibition of IGF1R (unknown origin); procedure, shortened: as §1
[9] = target: Mitogen-activated protein kinase kinase kinase 8 (Homo sapiens, UniProt P41279); assay: Inhibition of COT (unknown origin)
Mitogen-activated protein kinase kinase kinase 8, sequence (P41279 whole entry): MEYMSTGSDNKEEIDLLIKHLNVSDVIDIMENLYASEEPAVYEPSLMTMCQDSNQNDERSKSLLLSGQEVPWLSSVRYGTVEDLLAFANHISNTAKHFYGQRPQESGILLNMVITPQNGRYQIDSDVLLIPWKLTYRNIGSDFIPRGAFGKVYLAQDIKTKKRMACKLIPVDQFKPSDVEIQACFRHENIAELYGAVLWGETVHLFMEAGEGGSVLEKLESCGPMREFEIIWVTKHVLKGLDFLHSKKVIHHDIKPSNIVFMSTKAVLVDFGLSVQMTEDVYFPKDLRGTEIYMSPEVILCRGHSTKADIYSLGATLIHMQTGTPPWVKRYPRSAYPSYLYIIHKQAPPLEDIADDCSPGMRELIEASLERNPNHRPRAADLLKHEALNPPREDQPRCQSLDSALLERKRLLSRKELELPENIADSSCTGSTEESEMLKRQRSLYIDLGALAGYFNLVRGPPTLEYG
Procedure, shortened: (§2)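 Biochemical (cell-free) assay using a panel of 24 protein kinases. The read-out was the IC50.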

[10] = target: T3, NUAK family SNF1-like kinase 1 (Homo sapiens, UniProt O60285); assay: Inhibition of ARK5 (unknown origin); procedure, shortened: as §1
T3 sequence (O60285 whole entry): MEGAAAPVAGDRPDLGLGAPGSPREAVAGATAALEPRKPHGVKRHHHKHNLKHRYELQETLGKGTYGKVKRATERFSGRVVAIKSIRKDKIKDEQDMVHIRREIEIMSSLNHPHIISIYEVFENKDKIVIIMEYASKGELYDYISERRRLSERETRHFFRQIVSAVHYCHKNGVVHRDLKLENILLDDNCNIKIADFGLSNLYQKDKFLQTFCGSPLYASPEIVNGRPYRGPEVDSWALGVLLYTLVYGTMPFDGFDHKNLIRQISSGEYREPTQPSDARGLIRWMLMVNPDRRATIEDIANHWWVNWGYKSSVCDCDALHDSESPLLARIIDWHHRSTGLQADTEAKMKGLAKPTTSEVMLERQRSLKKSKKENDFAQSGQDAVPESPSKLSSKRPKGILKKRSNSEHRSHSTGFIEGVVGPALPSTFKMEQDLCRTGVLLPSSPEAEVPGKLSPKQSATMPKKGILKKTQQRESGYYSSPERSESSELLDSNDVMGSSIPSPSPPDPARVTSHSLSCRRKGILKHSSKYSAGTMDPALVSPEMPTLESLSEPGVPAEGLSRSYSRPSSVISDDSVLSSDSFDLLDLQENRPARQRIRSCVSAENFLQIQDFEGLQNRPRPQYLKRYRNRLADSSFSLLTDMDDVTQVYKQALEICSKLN

[11] = target: Vascular endothelial growth factor receptor 3 (Homo sapiens, UniProt P35916); assay: Inhibition of VEGFR3 (unknown origin); procedure, shortened: as §1
[12] = target: Platelet-derived growth factor receptor beta (Homo sapiens, UniProt P09619); assay: Inhibition of PDGFR-beta (unknown origin)
[13] = target: Hepatocyte growth factor receptor (Homo sapiens, UniProt P08581); assay: Inhibition of MET (unknown origin); procedure, shortened: as §1
[14] = target: T4, Receptor-type tyrosine-protein kinase FLT3 (Homo sapiens, UniProt P36888); assay: Inhibition of FLT3 (unknown origin); procedure, shortened: as §2
T4 sequence (P36888 whole entry): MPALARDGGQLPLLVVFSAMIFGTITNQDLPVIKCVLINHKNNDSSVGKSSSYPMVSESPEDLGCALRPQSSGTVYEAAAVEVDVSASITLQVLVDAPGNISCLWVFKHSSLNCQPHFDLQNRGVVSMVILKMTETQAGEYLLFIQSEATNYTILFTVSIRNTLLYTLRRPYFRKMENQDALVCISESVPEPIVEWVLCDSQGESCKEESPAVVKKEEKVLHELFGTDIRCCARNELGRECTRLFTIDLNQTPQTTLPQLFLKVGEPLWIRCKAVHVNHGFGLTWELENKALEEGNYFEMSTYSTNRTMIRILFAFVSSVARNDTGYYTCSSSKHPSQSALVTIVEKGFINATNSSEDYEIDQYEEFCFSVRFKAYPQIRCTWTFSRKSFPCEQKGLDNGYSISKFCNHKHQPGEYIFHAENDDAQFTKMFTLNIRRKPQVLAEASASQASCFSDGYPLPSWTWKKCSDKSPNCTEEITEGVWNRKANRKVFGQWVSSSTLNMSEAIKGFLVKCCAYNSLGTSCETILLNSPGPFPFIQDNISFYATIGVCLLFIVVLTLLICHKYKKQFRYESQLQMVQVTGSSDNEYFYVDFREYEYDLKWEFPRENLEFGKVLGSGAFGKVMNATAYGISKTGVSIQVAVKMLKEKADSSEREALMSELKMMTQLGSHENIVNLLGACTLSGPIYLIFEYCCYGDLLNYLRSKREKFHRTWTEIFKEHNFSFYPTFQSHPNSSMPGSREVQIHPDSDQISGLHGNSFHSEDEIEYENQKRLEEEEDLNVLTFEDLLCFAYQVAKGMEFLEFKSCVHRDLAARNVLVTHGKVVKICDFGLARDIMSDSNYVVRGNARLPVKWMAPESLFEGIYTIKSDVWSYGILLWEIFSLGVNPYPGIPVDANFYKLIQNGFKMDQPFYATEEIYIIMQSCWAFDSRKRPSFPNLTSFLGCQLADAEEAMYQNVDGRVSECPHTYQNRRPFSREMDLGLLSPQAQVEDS

Insulin receptor = Insulin receptor (Homo sapiens, UniProt P06213); assay: Inhibition of INSR (unknown origin); procedure, shortened: as §1

O=C1N/C=C/c2ccc(c(Br)c2)Oc2cc(ccc2O)CCNC(=O)/C(=N/O)Cc2cc(Br)c(c(Br)c2)Oc2cc(cc(Br)c2O)C/C1=N\O [BASTADIN 11]
IC50 (L5178Y): 3700 nM

O=C1N/C=C/c2ccc(c(Br)c2)Oc2cc(cc(Br)c2O)CCNC(=O)/C(=N/O)Cc2ccc(c(Br)c2)Oc2cc(cc(Br)c2O)C/C1=N\O [BASTADIN 7]
IC50 (Focal adhesion kinase 1): 7300 nM
IC50 [1]: 4400 nM
IC50 [2]: 1300 nM
IC50 [3]: 2000 nM
IC50 (Ephrin type-B receptor 4): 7700 nM
IC50 (Aurora kinase B): 2600 nM
IC50 [4]: 1500 nM
IC50 (Aurora kinase A): 3900 nM
IC50 [5]: 2800 nM
IC50 [6]: 2600 nM
IC50 (L5178Y): 5300 nM
IC50 (Angiopoietin-1 receptor): 1800 nM
IC50 [7]: 1900 nM
IC50 [8]: 1700 nM
IC50 [9]: 3300 nM
IC50 [10]: 3200 nM
IC50 [11]: 3200 nM
IC50 [12]: 10200 nM
IC50 [13]: 2800 nM
IC50 [14]: 2900 nM
IC50 (Insulin receptor): 4400 nM

O=C1NCCc2ccc(O)c(c2)Oc2c(Br)cc(cc2Br)CCNC(=O)/C(=N/O)Cc2cc(Br)c(O)c(c2)Oc2c(Br)cc(cc2Br)C/C1=N\O [BASTADIN 16]
IC50 (Aurora kinase B): 1600 nM
IC50 [4]: 2900 nM
IC50 (Aurora kinase A): 1300 nM
IC50 [5]: 4500 nM
IC50 [6]: 4000 nM
IC50 (L5178Y): 1900 nM
